Test results taken from ChEMBL document CHEMBL1938298, “Synthesis and characterization of [¹²⁵I]2-iodo N-[(S)-{(S)-1-methylpiperidin-2-yl}(phenyl)methyl]3-trifluoromethyl-benzamide as novel imaging probe for glycine transporter 1” (Bioorg Med Chem, 2011).
The source made the active and inactive calls. The rule behind the calls is not given here.

How the values were obtained:
[1] = system: Spleen; test: Drug uptake in ddY mouse spleen at 11.1 kBq, iv after 15 min by gamma counting; format: ADME, organism-based; details: in vivo
Outline: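 Male ddY mice (6 weeks, 30–35 g) were given about 11.1 kBq of [125I]tracer in 0.1 mL i.v. via the tail vein. At each time point the animals were killed and organs dissected, weighed and gamma-counted. Uptake is expressed as % injected dose per gram of tissue, mean ± SD, n = 5–6.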

[2] = system: Mus musculus; test: In vivo binding affinity to GlyT1 in ddY mouse brain medullary region at 33.3 kBq, iv after 60 mins in presence of nonradioactive compound 2 mg/kg, iv administered 15 mins prior to compound administration relative to control; format: functional, Medulla of organ
[3] = target: T1, Sodium- and chloride-dependent glycine transporter 1 (Rattus norvegicus) (UniProt P28572); test: Binding affinity to GlyT1 in rat brain medullary region at 0.03 to 0.04 nM preincubated for 20 mins in binding buffer before compound addition measured after 30 mins by autoradiography in presence of 0.01 mM NMDA receptor glycine site antagonist L-701,324 relative to control; format: tissue-based; details: tested as the 125I-labelled form
T1 sequence (whole entry): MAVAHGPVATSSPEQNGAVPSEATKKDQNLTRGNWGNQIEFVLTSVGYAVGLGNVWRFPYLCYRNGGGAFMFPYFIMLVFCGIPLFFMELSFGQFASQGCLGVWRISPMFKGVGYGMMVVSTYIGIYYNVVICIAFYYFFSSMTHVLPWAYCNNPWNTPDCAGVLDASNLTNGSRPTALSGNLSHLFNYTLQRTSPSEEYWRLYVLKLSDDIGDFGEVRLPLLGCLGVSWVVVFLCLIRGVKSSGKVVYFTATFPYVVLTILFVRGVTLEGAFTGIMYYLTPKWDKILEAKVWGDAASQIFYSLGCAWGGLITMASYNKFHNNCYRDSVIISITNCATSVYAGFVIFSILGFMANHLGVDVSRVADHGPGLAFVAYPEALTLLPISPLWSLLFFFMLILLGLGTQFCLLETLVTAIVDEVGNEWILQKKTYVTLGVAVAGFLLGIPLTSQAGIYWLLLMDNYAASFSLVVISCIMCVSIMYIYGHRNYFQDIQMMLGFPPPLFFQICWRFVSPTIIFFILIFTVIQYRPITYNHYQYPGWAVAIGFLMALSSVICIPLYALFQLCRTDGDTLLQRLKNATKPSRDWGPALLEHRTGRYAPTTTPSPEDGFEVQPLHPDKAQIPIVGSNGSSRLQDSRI
Outline: (§1)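 Rat brain sagittal sections (20 µm) preincubated 20 min at 25 °C in Tris-HCl buffer pH 7.5 (NaCl, KCl, MgCl2, CaCl2), then 30 min at 25 °C with [125I] tracer (100 kBq, 0.03–0.04 nM) plus competitor (10 µM; glycine 1 or 10 mM). Cold washes, imaging plate 3 days, ROI PSL minus background per mm². % control from ≥triplicate slices, three rats.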

[4] = system: Mus musculus; test: In vivo binding affinity to GlyT1 in ddY mouse brain hippocampus at 33.3 kBq, iv after 30 mins in presence of nonradioactive compound 2 mg/kg, iv administered 15 mins prior to compound administration relative to control; format: functional, organism-based; parameters: dose 2 mg/kg; details: tested as the 125I-labelled form
Outline: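 Blocking study in male ddY mice (6 weeks, 30–35 g). The blocker (2 mg/kg in 30% DMSO/saline) was injected i.v. 15 min before about 33.3 kBq [125I]tracer i.v.; mice were killed at 30 or 60 min. Brains were divided into cortex, corpus callosum, hippocampus, thalamus, midbrain, medulla and cerebellum, weighed and gamma-counted as % dose/g. Values are mean ± SD, n = 5–6, compared to control by Kruskal–Wallis with Dunn's post-test.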

[5] = target: T1, Sodium- and chloride-dependent glycine transporter 1 (Rattus norvegicus); test: Binding affinity to GlyT1 in rat brain striatum at 0.03 to 0.04 nM preincubated for 20 mins in binding buffer before compound addition measured after 30 mins by autoradiography in presence of GlyT1 inhibitor N-Me-SSR504734 relative to control; format: tissue-based; details: tested as the 125I-labelled form
[6] = target: T1, Sodium- and chloride-dependent glycine transporter 1 (Rattus norvegicus); test: Binding affinity to GlyT1 in rat brain corpus callosum at 0.03 to 0.04 nM preincubated for 20 mins in binding buffer before compound addition measured after 30 mins by autoradiography in presence of 10 mM GlyT1 substrate glycine relative to control; format: tissue-based; details: tested as the 125I-labelled form; outline: as §1
[7] = target: T1, Sodium- and chloride-dependent glycine transporter 1 (Rattus norvegicus); test: Binding affinity to GlyT1 in rat brain hippocampus at 0.03 to 0.04 nM preincubated for 20 mins in binding buffer before compound addition measured after 30 mins by autoradiography in presence of 0.01 mM GlyT1 inhibitor ALX5407 relative to control; format: tissue-based; details: tested as the 125I-labelled form; outline: as §1
[8] = target: T1, Sodium- and chloride-dependent glycine transporter 1 (Rattus norvegicus); test: Binding affinity to GlyT1 in rat brain striatum at 0.03 to 0.04 nM preincubated for 20 mins in binding buffer before compound addition measured after 30 mins by autoradiography in presence of 0.01 mM GlyT1 inhibitor SSR504734 relative to control; format: tissue-based; details: tested as the 125I-labelled form
[9] = target: T2, Sodium- and chloride-dependent glycine transporter 1 (Homo sapiens) (UniProt P48067); test: Ratio of compound IC50 to ALX5407 IC50 for human GlyT1
T2 sequence (whole entry): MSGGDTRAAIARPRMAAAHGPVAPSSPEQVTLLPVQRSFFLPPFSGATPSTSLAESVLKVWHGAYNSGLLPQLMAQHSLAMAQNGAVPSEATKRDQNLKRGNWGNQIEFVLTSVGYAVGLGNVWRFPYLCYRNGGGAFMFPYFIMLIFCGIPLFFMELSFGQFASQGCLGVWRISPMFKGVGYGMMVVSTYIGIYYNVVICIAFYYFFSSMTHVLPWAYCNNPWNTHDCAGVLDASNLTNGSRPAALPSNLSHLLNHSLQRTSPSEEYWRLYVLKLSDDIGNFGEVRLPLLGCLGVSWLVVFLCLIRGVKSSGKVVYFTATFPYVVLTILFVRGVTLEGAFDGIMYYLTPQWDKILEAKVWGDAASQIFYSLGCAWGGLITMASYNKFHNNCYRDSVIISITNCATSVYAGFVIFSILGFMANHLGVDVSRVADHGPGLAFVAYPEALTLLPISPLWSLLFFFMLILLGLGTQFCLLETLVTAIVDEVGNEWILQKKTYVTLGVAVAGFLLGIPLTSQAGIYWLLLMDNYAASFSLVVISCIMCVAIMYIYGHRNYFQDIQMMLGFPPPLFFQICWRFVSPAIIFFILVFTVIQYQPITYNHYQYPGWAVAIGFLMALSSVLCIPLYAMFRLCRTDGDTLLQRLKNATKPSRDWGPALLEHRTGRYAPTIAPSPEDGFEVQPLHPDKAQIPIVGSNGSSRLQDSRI

[10] = target: T1, Sodium- and chloride-dependent glycine transporter 1 (Rattus norvegicus); test: Binding affinity to GlyT1 in rat brain hippocampus at 0.03 to 0.04 nM preincubated for 20 mins in binding buffer before compound addition measured after 30 mins by autoradiography in presence of 1 mM GlyT1 substrate glycine relative to control; format: tissue-based; details: tested as the 125I-labelled form; outline: as §1
[11] = system: Mus musculus; test: In vivo binding affinity to GlyT1 in ddY mouse brain midbrain at 200 kBq, iv after 60 mins by autoradiography relative to control; format: functional, organism-based; details: tested as the 125I-labelled form
[12] = system: Mus musculus; test: In vivo binding affinity to GlyT1 in ddY mouse brain striatum at 33.3 kBq, iv after 60 mins in presence of N-Me-SSR504734 2 mg/kg, iv administered 15 mins prior to compound administration relative to control; format: functional, organism-based; parameters: dose 2 mg/kg; details: tested as the 125I-labelled form

Drug uptake [1] [% ID/g]	Activity [3] [%]	Activity [5] [%]	Activity [6] [%]	Activity [7] [%]	Activity [8] [%]	Ratio IC50 [9]	Activity [10] [%]	Compound	Activity [2] [%]	Activity [4]	Activity [11]	Activity [12]
5.5	–	–	–	–	–	–	–	CN1CCCC[C@H]1[C@@H](NC(=O)c1cccc(C(F)(F)F)c1[125I])c1ccccc1	52	–	–	–
–	104	32.2	39.6	63.2	50.2	6	108	CN1CCCC[C@H]1[C@@H](NC(=O)c1cccc(C(F)(F)F)c1I)c1ccccc1	–	Active	Active	Active
